The values that follow come from ChEMBL document CHEMBL1177760, “Antioxidative activities of histidine containing caffeic acid-dipeptides” (Bioorg Med Chem Lett, 2010).

Series [1] is described as follows: Antioxidant activity against lipid peroxidation at 90 uM after 10 hrs by ferric thiocyanate method relative to control. Type of series: functional. An outline of the steps:
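Linoleic acid (>99%) emulsified with Tween 20, biphasic autoxidation system; each antioxidant at 90 µM final, held at 50 °C in the dark; lipid peroxidation read by ferric thiocyanate absorbance at 10 h, expressed as percent inhibition (%Pi) against untreated control; triplicate, mean ± standard error.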

Series [2] concerns Radical scavenging activity. The experiment in a line: Antioxidant activity assessed as DPPH free radical scavenging activity at 25 uM after 20 mins relative to control. Format: functional. The gist of the method: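 DPPH radical scavenging run in methanol and in acetate-buffered (pH 5.5) methanol; antioxidant:DPPH molar ratio 0.25; triplicate, repeated five times; mean ± standard error.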

Series [3] deals with Xanthine dehydrogenase/oxidase (Homo sapiens, UniProt P47989). The experiment in a line: Inhibition of xanthine oxidase after 15 mins. The note with it: 0.25 h. The gist of the method: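 Xanthine oxidase inhibition with test agent at 0.1 mM; triplicate, mean ± standard error.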
Sequence of Xanthine dehydrogenase/oxidase (P47989 whole entry): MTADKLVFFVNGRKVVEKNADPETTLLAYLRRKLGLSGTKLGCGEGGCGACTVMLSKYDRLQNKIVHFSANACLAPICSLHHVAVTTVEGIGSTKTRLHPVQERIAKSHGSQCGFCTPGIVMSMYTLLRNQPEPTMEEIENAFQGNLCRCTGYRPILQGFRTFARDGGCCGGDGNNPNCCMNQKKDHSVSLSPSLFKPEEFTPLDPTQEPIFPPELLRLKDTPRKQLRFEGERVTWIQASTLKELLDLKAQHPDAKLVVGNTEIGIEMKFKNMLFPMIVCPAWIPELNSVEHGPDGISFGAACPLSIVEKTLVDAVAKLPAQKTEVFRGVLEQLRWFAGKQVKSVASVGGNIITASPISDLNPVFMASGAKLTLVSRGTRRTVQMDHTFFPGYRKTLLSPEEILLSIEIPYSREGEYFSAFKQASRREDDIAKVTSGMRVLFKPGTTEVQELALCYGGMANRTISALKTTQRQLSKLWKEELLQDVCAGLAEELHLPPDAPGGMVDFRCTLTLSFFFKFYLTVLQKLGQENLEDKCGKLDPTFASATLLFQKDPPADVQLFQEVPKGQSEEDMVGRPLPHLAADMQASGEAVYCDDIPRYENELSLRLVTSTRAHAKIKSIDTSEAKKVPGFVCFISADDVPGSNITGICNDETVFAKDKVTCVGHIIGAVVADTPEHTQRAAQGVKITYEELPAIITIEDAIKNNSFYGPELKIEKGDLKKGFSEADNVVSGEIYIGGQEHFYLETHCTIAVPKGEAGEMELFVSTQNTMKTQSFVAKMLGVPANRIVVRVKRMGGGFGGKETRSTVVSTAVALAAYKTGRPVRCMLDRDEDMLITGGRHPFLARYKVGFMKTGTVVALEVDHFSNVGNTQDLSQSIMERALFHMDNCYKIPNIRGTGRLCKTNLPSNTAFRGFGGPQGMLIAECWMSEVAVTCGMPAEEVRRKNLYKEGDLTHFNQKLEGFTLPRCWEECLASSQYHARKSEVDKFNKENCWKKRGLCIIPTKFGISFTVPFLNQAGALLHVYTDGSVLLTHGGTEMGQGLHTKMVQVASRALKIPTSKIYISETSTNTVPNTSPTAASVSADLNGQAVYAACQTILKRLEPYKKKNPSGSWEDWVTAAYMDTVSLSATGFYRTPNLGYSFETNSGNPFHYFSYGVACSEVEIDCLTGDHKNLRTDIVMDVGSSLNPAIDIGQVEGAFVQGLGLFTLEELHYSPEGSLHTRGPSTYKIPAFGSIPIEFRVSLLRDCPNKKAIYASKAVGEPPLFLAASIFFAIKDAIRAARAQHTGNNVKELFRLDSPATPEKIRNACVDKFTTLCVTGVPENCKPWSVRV

The compound `NC(=O)[C@H](Cc1ccccc1)NC(=O)[C@H](Cc1cnc[nH]1)NC(=O)/C=C/c1ccc(O)c(O)c1` had an Activity in series [1] of 72%.
Still for that read-out and setting: the same measure for `NC(=O)CCNC(=O)[C@H](Cc1cnc[nH]1)NC(=O)/C=C/c1ccc(O)c(O)c1`: 71%.
Consider `NC(=O)[C@H](Cc1cnc[nH]1)NC(=O)[C@H](Cc1ccccc1)NC(=O)/C=C/c1ccc(O)c(O)c1`, for which the Activity in series [1] stood at 80%; in series [2] it was 59%.
With `O=C(O)/C=C/c1ccc(O)c(O)c1`, the Activity in series [2] amounted to 47%.
With `NC(=O)[C@H](CC(=O)O)NC(=O)[C@H](Cc1cnc[nH]1)NC(=O)/C=C/c1ccc(O)c(O)c1`, the Activity amounted to 73% in series [1] and 49% in series [2].
In turn, `NC(=O)[C@@H]1CCCN1C(=O)[C@H](Cc1cnc[nH]1)NC(=O)/C=C/c1ccc(O)c(O)c1` registered an Activity in series [1] of 61%.
For `NC(=O)[C@H](Cc1cnc[nH]1)NC(=O)[C@H](CC(=O)O)NC(=O)/C=C/c1ccc(O)c(O)c1`, the Activity stood at 82% in series [1] and 52% in series [2].
Consider `NCCCC[C@H](NC(=O)/C=C/c1ccc(O)c(O)c1)C(=O)N[C@@H](Cc1cnc[nH]1)C(N)=O`, for which the Activity in series [1] is 84%; in series [2], 65%.
As to `C[C@H](NC(=O)[C@H](Cc1cnc[nH]1)NC(=O)/C=C/c1ccc(O)c(O)c1)C(N)=O`, in series [1], the Activity turned out to be 66%.
Turning to `NCCCC[C@H](NC(=O)[C@H](Cc1cnc[nH]1)NC(=O)/C=C/c1ccc(O)c(O)c1)C(N)=O`, the Activity amounted to 76% in series [1] and 54% in series [2].
In series [1], `NC(=O)[C@H](Cc1cnc[nH]1)NC(=O)[C@H](Cc1cnc[nH]1)NC(=O)/C=C/c1ccc(O)c(O)c1` had an Activity of 80%.
On the same count and under the same terms, the same measure for `NC(=O)[C@H](Cc1cnc[nH]1)NC(=O)[C@H](CS)NC(=O)/C=C/c1ccc(O)c(O)c1`: 84%.
In the case of `NC(=O)[C@H](Cc1cnc[nH]1)NC(=O)[C@@H]1CCCN1C(=O)/C=C/c1ccc(O)c(O)c1`, the “inhibition (INH)” value in series [3] is 52%. Further, the Activity in series [1] stood at 87%; in series [2], 71%.
In turn, `NC(=O)[C@H](Cc1cnc[nH]1)NC(=O)[C@H](CO)NC(=O)/C=C/c1ccc(O)c(O)c1` displayed an Activity in series [1] of 83%.
For `COc1ccc(O)c(C(C)(C)C)c1.COc1ccc(O)cc1C(C)(C)C`, the Activity was 86% in series [1] and 62% in series [2].
`NC(=O)[C@H](Cc1ccccc1)NC(=O)/C=C/c1ccc(O)c(O)c1`: the Activity in series [1] worked out at 73%; in series [2], 51%.
Compound `NC(=O)[C@H](CO)NC(=O)[C@H](Cc1cnc[nH]1)NC(=O)/C=C/c1ccc(O)c(O)c1` showed an Activity in series [1] of 71%.
On the same count and under the same terms, next, `C[C@H](NC(=O)/C=C/c1ccc(O)c(O)c1)C(=O)N[C@@H](Cc1cnc[nH]1)C(N)=O`: 84%; `NC(=O)[C@H](CS)NC(=O)[C@H](Cc1cnc[nH]1)NC(=O)/C=C/c1ccc(O)c(O)c1`: 79%.
As for `NC(=O)[C@H](Cc1cnc[nH]1)NC(=O)CCNC(=O)/C=C/c1ccc(O)c(O)c1`, the Activity was determined as 64% in series [1] and 70% in series [2].
